From article PMC5931369 (Nature chemical biology, 2018)
Values joined by “and” are separate entries in the source; they are usually repeats but may differ in a detail not shown here. Equal values may be shown once. “Also recorded” adds a separate entry of the source.

How the values were obtained:
ptc>dRet^M955T flies = test: rescue-from-lethality assay in ptc>dRet^M955T flies; format: in vivo, Drosophila; details: drug food, 25°C; for rescue of ptc>dRet^M955T flies to adulthood (% viability): optimal dose
Outline: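 ptc-gal4,UAS-GFP;UAS-dRetM955T/SM5tub-gal80-TM6B flies were crossed with w−. Embryos were raised for 13 days at 25°C on semi-defined medium carrying compound added from DMSO, 0.1% final. Flies were randomised. % viability = empty pupal cases ÷ total pupal cases. The assay was repeated twice.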

[1] = tested on: BRAF in HCT-116 and LOVO cells; test: RAF transactivation assay in human cancer cell lines; format: cell-based; details: two cancer cell lines (HCT-116, LOVO), 1 hour
Outline: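 HCT-116 cells are kept in DMEM and LOVO cells in DMEM/F12, each with 10% FBS, 2 mM glutamine and antibiotics. Cells are seeded, then treated with test compound for 1 hour after 24 hours. Lysates are BCA-normalised, run on 4–15% gradient SDS-PAGE and immunoblotted for pMEK, pERK1/2 and total MEK.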

765>dRet^M955T flies = test: wing venation assay; format: in vivo, Drosophila
Outline: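 UAS-dRetM955T;765-gal4/SM5tub-gal80-TM6B flies were crossed with w– or Lk6−/+ to give 765>dRetM955T or 765>dRetM955T,Lk6−/+ progeny. Progeny were reared for 13 days at 25°C on medium with or without compound (0.1% final DMSO). Adult wings were scored blind for abnormal venation. The assay was repeated twice.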

MZ-CRC-1 human MTC cells = test: signaling pathway activity analysis; format: cell-based; details: MZ-CRC-1 cells, 1 µM, 1 hour
Outline: (§1)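 MZ-CRC-1 or TT medullary thyroid carcinoma cells were exposed for 1 hour to vehicle (0.1% DMSO) or 1 µM test compound. Cells were harvested and immunoblotted for pMEK, total MEK, pERK1/2, total ERK1/2 and pS6.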

[2] = pharmacokinetics assay in mice; format: in vivo, mouse
Outline: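 Male ICR mice (6 weeks) received a single oral dose of 20 mg/kg. Plasma drug concentrations were measured at 0.25, 0.5, 1, 2, 4, 8, 10 and 24 h after dosing.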

RET = RET (Homo sapiens, UniProt P07949); test: Kd measurement; format: binding
Outline: (§2)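 Competition binding assay: kinases expressed on phage and captured on beads through immobilised active-site-directed ligands. Test compound is premixed with kinase and scored for its ability to compete for the immobilised ligand. An 11-point series, 30,000 to 0.5 nM in 3-fold dilutions, is used for each compound–kinase pair. Kd is fitted by the Hill equation with slope fixed at -1 and averaged over two replicates.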

toleration assay = format: in vivo, mouse
Outline: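 Five female athymic nude mice (6 weeks) received escalating oral doses from 0.1 mg/kg/day up to 160 mg/kg/day.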

[3] = tested on: dRet^M955T-expressing wing cells; test: in vivo cell migration assay in developing wing discs; set-up: species or system Drosophila; details: for effect of reduced Lk6 on suppression of ptc>dRet^M955T cell migration: ptc>dRet^M955T,Lk6^−/+ wing discs, 1 400 µM, 4 200 µM, 9 100 µM, 10 100 µM; for EMT and migration/invasion of dRet^M955T-expressing wing cells: ptc>dRet^M955T wing discs
Outline: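 Third-instar larvae were dissected to collect developing wing discs. Discs were fixed in 4% paraformaldehyde in PBS and whole-mounted. GFP-labelled dRetM955T-expressing cells were examined by confocal microscopy. Phospho-Src was immunostained with rabbit anti-Src(pY418).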

TT human MTC cells [4] = test: soft agar colony formation assay; format: cell-based; details: three weeks, compared with sorafenib and 4
Outline: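 TT cells were cultured in 0.3% agar with or without test compound for three weeks. Colony formation efficiency = number of growing colonies ÷ cells seeded. The assay was repeated twice.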

TT human MTC cells [5] = test: signaling pathway activity analysis; format: cell-based; details: 1 µM, 1 hour
Outline: as §1

TT cells = test: TT cell xenograft assay in nude mice; format: in vivo, mouse
Outline: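 Forty female nude mice (6 weeks) received subcutaneous TT cells. At ~120 mm3 tumour volume they were randomised into four arms. Each arm was dosed orally five days per week with vehicle or 10 mg/kg/day compound. Vehicle: Cremophor EL/ethanol (1:1) diluted 4-fold with water.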

MKNK1 = MKNK1 (Homo sapiens, UniProt Q9BUB5); test: Kd measurement; format: binding
Outline: as §2

BRAF = BRAF (Homo sapiens, UniProt P15056); test: Kd measurement; format: binding; details: cell-free in vitro
Outline: as §2

non-oncogenic w^− flies = test: whole body toxicity in control, non-transformed flies; format: in vivo, Drosophila; details: fed to control
[6] = tested on: ptc>dRet^M955T flies with or without kinase heterozygous mutations; format: in vivo, Drosophila; details: 23°C
[7] = higher doses that rescued ptc>dRet^M955T viability
[8] = low dose, 10 µM final food concentration, 765>dRet^M955T larvae

MKNK1, sequence (Q9BUB5 whole entry): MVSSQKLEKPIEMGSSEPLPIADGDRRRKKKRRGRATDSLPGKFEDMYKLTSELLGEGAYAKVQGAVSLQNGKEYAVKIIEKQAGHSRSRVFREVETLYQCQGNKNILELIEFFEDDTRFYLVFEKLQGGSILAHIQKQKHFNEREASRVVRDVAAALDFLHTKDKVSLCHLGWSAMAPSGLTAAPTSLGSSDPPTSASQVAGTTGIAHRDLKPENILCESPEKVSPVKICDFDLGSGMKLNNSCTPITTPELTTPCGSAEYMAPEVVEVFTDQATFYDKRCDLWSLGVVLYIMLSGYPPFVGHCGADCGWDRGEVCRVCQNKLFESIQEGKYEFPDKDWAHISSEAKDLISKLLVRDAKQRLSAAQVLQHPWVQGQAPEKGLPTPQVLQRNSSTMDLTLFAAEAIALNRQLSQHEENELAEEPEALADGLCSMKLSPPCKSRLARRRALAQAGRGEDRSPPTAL
BRAF, sequence (P15056 whole entry): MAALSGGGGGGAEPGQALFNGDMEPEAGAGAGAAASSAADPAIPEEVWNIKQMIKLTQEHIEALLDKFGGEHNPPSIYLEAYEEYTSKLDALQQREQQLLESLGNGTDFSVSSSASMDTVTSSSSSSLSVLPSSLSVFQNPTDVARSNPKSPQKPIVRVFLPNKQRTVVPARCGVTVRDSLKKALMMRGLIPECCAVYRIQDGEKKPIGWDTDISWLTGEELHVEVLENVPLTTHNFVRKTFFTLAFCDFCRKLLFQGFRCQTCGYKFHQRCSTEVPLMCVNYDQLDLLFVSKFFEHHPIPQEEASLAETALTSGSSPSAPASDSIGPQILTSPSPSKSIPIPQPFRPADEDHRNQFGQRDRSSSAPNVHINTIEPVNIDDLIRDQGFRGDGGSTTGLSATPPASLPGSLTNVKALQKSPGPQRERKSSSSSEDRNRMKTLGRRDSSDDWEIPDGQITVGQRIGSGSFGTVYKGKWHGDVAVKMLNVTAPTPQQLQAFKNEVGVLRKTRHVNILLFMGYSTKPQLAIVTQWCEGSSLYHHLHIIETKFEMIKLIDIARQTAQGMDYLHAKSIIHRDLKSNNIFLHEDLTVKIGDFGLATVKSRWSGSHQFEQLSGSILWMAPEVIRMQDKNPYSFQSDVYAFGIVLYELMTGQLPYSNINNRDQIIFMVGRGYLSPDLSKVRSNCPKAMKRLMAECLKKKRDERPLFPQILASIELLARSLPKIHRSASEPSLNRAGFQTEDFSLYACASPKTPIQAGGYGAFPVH
RET, sequence (P07949 29-1114): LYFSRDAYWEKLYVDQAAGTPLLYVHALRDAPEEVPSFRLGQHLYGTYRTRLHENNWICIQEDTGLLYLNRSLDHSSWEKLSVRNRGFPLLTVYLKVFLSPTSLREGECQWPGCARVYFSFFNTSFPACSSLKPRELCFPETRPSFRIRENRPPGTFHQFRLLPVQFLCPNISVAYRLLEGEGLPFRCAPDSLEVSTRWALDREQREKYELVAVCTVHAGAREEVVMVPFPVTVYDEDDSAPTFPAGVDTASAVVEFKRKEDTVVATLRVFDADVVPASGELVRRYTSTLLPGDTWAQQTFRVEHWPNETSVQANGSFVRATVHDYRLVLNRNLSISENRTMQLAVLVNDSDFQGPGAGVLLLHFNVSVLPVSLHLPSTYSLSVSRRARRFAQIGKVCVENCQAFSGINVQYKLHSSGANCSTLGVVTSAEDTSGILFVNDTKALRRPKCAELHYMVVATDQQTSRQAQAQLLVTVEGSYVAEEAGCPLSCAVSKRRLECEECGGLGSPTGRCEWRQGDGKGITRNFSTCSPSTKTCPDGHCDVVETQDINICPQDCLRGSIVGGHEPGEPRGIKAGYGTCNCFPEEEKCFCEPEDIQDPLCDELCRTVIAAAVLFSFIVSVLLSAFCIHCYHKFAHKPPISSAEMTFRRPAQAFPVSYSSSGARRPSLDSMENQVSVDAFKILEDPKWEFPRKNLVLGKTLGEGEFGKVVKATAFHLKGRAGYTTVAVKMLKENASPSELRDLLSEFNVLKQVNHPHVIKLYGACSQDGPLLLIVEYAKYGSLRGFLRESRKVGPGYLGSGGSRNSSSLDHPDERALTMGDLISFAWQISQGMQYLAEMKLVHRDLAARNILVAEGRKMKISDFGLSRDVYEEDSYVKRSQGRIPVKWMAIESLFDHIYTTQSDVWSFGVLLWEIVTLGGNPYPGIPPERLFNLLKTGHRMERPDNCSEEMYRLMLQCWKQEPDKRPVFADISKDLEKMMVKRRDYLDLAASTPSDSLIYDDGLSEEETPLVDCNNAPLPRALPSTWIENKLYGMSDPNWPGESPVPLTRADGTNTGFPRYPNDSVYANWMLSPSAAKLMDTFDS

**Q.** Which “rescue of ptc>dRet^M955T viability, in words” value (“rescue … in words” below) (ptc>dRet^M955T flies) does the source give for `CNC(=O)c1cc(Oc2ccc(NC(=O)Nc3ccc(Cl)c(C(F)(F)F)c3)c(F)c2)ccn1` [regorafenib, 4-(4-(3-(4-chloro-3-(trifluoromethyl)phenyl)ureido)-3-fluorophenoxy)-N-methylpicolinamide, reference compound] here?
**A.** only moderate

**Q.** With `CNC(=O)c1cc(Oc2ccc(NC(=O)Nc3cc(C(F)(C(F)(F)F)C(F)(F)F)ccc3F)cc2)ccn1` [compound 10, 4-(4-(3-(2-fluoro-5-(perfluoropropan-2-yl)phenyl)ureido)phenoxy)-N-methylpicolinamide] as the compound, how does the “rescue … in words” value (ptc>dRet^M955T flies) read?
**A.** strongly improved

**Q.** What about the “rescue of ptc>dRet^M955T flies to adulthood (% viability)” value (ptc>dRet^M955T flies) of the same compound?
**A.** 84%

**Q.** And the “drug concentration required to transactivate BRAF relative to sorafenib” value [1]?
**A.** ~ 30 fold

**Q.** And the ectopic wing venation (765>dRet^M955T flies; at any dose)?
**A.** failed to promote ectopic wing venation

**Q.** And the RAS pathway signaling (MZ-CRC-1 human MTC cells)?
**A.** strongly inhibited

**Q.** What about the “treatment-related clinical signs following dosing” value ([2]; 20 mg/kg orally, male ICR mice) of the same compound?
**A.** No treatment-related clinical signs were observed

**Q.** What about the “concentration in blood plasma” value ([2]; 20 mg/kg p.o., male ICR mice) of the same compound?
**A.** approximately 10 µM

**Q.** And the half-life ([2]; male, ICR, mouse, plasma, po, 20 mg/kg)?
**A.** 336 min

**Q.** What about the “RET binding relative to sorafenib” value (RET) of the same compound?
**A.** weaker RET binding

**Q.** What about the “signs of clinical distress (weight loss, discharges, morbidity)” value (toleration assay; female athymic nude mice, oral dose escalated from 0.1 up to 160 mg/kg/day) of the same compound?
**A.** no such signs were observed

**Q.** And the “toxic effects after oral dosing” value (toleration assay; single oral dose of 160 mg/kg)?
**A.** did not cause detectable toxic effects

**Q.** And the “effect of reduced Lk6 on suppression of ptc>dRet^M955T cell migration” value (shortened to “effect of reduced Lk6”) [3]?
**A.** not affected

**Q.** What about the “colony formation of TT cells in soft agar” value (TT human MTC cells [4]) of the same compound?
**A.** strongly suppressed

**Q.** And the RAS pathway signaling (TT human MTC cells [5])?
**A.** strongly inhibited

**Q.** What about the “partial or complete responses, share of dosed mice” value (TT cells; 10 mg/kg/day p.o. five days per week, day 30, female nude mice) of the same compound?
**A.** 75%

**Q.** What about the “growth of established TT tumors” value (TT cells; 10 mg/kg/day p.o. five days per week, subcutaneous xenograft, nude mice) of the same compound?
**A.** far more potently than sorafenib or cabozantinib

**Q.** And the “body weight of dosed mice” value (TT cells; 10 mg/kg/day p.o., after 30 days)?
**A.** no effect; also recorded: did not affect body weight

**Q.** And the “in vitro MKNK1 binding relative to sorafenib” value (MKNK1)?
**A.** only a small decrease

**Q.** What about the “BRAF binding compared to sorafenib and 4” value (BRAF) of the same compound?
**A.** reduced BRAF binding

**Q.** With `CNC(=O)c1cc(Oc2ccc(NC(=O)c3ccc(Cl)c(C(F)(F)F)c3)cc2)ccn1` [compound 6, 4-(4-(4-chloro-3-(trifluoromethyl)benzamido)phenoxy)-N-methylpicolinamide] as the compound, how does the “EMT and migration/invasion of dRet^M955T-expressing wing cells” value (shortened to “EMT and migration/invasion”) [3] read?
**A.** enhanced cell migration

**Q.** And the whole body toxicity (non-oncogenic w^− flies)?
**A.** toxic

**Q.** Which “rescue … in words” value (ptc>dRet^M955T flies) does the source give for “N-methyl-4-(4-(3-(3-(trifluoromethyl)phenyl)ureido)phenoxy)picolinamide [sorafenib, reference compound]” here?
**A.** only moderate

**Q.** What about the “rescue of ptc>dRet^M955T flies to adulthood (% viability)” value (ptc>dRet^M955T flies) of the same compound?
**A.** ~ 5% and 5%

**Q.** What about the ectopic wing venation (765>dRet^M955T flies; [7]) of the same compound?
**A.** did not promote ectopic wing venation

**Q.** What about the ectopic wing venation (765>dRet^M955T flies; [8]) of the same compound?
**A.** stimulated significant excess wing vein material

**Q.** What about the “EMT and migration/invasion” value [3] of the same compound?
**A.** suppressed both EMT and migration

**Q.** And the “effect of reduced Lk6” value [3]?
**A.** reversed suppression

**Q.** Which results are given for `CNC(=O)c1cc(Oc2ccc(NC(=O)Nc3cc(C(F)(F)C(F)(F)F)ccc3F)cc2)ccn1` [compound 9, 4-(4-(3-(2-fluoro-5-(perfluoroethyl)phenyl)ureido)phenoxy)-N-methylpicolinamide]?
**A.** rescue of ptc>dRet^M955T viability, in words (ptc>dRet^M955T flies): strongly improved; ectopic wing venation (765>dRet^M955T flies; at any dose): failed to promote ectopic wing venation; effect of reduced Lk6 on suppression of ptc>dRet^M955T cell migration [3]: not affected; colony formation of TT cells in soft agar (TT human MTC cells [4]): strongly suppressed; in vitro MKNK1 binding relative to sorafenib (MKNK1): significantly reduced; BRAF binding compared to sorafenib and 4 (BRAF): reduced BRAF binding

**Q.** Which results are given for `CNC(=O)c1cc(Oc2ccc(NC(=O)Nc3cc(C(F)F)ccc3F)cc2)ccn1` [compound 7, 4-(4-(3-(5-(difluoromethyl)-2-fluorophenyl)ureido)phenoxy)-N-methylpicolinamide]?
**A.** rescue of ptc>dRet^M955T viability, in words (ptc>dRet^M955T flies): reduced rescue; rescue of ptc>dRet^M955T viability, in words (ptc>dRet^M955T flies; listed as APS4-54): poor whole animal activity

**Q.** Which results are given for `CNC(=O)c1cc(Oc2ccc(NC(=O)Nc3cc(C(F)(F)F)ccc3F)c(F)c2)ccn1` [compound 5, 4-(3-fluoro-4-(3-(2-fluoro-5-(trifluoromethyl)phenyl)ureido)phenoxy)-N-methylpicolinamide]?
**A.** rescue of ptc>dRet^M955T viability, in words (ptc>dRet^M955T flies): more effective than sorafenib; EMT and migration/invasion of dRet^M955T-expressing wing cells [3]: as effective as sorafenib in suppressing EMT and invasion

**Q.** With `CNC(=O)c1cc(Oc2ccc(NC(=O)Nc3cc(C(F)(F)F)ccc3F)cc2)ccn1` [compound 4, 4-(4-(3-(2-fluoro-5-(trifluoromethyl)phenyl)ureido)phenoxy)-N-methylpicolinamide] as the compound, how does the “rescue … in words” value (ptc>dRet^M955T flies; listed as LS1-15) read?
**A.** more effective than sorafenib

**Q.** And the “viability of ptc>dRet^M955T flies” value ([6]; kinase-proficient control flies)?
**A.** ~ 50% and 50%

**Q.** What about the “survival to adulthood of ptc>dRet^M955T,Lk6^−/+ flies” value ([6]; one functional allele of Lk6 removed) of the same compound?
**A.** 0%

**Q.** What about the “viability of ptc>dRet^M955T,phl^−/+ flies” value ([6]; phl (RAF ortholog) heterozygous) of the same compound?
**A.** 96%

**Q.** And the ectopic wing venation (765>dRet^M955T flies; [7])?
**A.** did not promote ectopic wing venation

**Q.** What about the ectopic wing venation (765>dRet^M955T flies; [8]) of the same compound?
**A.** stimulated significant excess wing vein material

**Q.** And the “EMT and migration/invasion” value [3]?
**A.** as effective as sorafenib in suppressing EMT and invasion

**Q.** And the “effect of reduced Lk6” value [3]?
**A.** reversed suppression

**Q.** For `CNC(=O)c1cc(Oc2ccc(NC(=O)Nc3cc(C)ccc3F)cc2)ccn1` [compound 8, 4-(4-(3-(2-fluoro-5-methylphenyl)ureido)phenoxy)-N-methylpicolinamide], which “rescue … in words” value (ptc>dRet^M955T flies) is on record?
**A.** reduced rescue

**Q.** And the “rescue … in words” value (ptc>dRet^M955T flies; listed as APS4-35-1)?
**A.** poor whole animal activity

**Q.** With `CNC(=O)c1cc(Oc2ccc(NC(=O)Nc3cccc(C(F)(F)F)c3)cc2)ccn1` [LS1-11-2, N-methyl-4-(4-(3-(3-(trifluoromethyl)phenyl)ureido)phenoxy)picolinamide] as the compound, how does the “rescue … in words” value (ptc>dRet^M955T flies) read?
**A.** reduced survival

**Q.** With `CC(=O)Nc1cccc(-n2c(=O)n(C3CC3)c(=O)c3c(Nc4ccc(I)cc4F)n(C)c(=O)c(C)c32)c1` [trametinib, reference compound] as the compound, how does the “rescue … in words” value (ptc>dRet^M955T flies) read?
**A.** only moderate

**Q.** What about the ectopic wing venation (765>dRet^M955T flies; 1 µM, 765>dRet^M955T adults) of the same compound?
**A.** strongly suppressed ectopic venation

**Q.** What about the “wing defects (enhanced wing venation, poor wing structure)” value (765>dRet^M955T flies; 765>dRet^M955T,Lk6^−/+ flies) of the same compound?
**A.** suppressed
